In ChEMBL document CHEMBL5357024, “MDM2 Antagonist Idasanutlin Reduces HDAC1/2 Abundance and Corepressor Partners but Not HDAC3” (ACS Med Chem Lett, 2024):
Activity calls are given as the source filed them. No cut-off for these calls is given here.

Columns and labels:
HCT-116 = test: Effect on histone H3 lysine K56 acetylation in human HCT-116 cells assessed as increase in H3K56ac level at 0.1 to 10 uM by Western blot analysis; type: functional, cell-based; settings: dose 0.1-10 µM
Summary of the method: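 HCT116 cells (DMEM, 10% FBS, glutamine/pen/strep, 37 °C, 5% CO2) seeded 24 h, then treated with DMSO or compound in fresh medium. Pellets after lysis were acid-extracted with 0.4 N H2SO4 at 4 °C overnight. Acid histone extract run on 4–12% bis-Tris gels, transferred to nitrocellulose and probed for H3K56ac. IRDye secondaries with infrared imaging.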

[1] = biological target: E3 ubiquitin-protein ligase Mdm2/Histone deacetylase 3 (Homo sapiens) (UniProt Q00987+O15379); test: PROTAC activity at MDM2/HDAC3 in human HCT-116 cells assessed as reduction in HDAC3 abundance by measuring remaining activity at 1 uM measured after 24 hrs by Western blot analysis (reference value: 100%); type: cell-based
Chain of E3 ubiquitin-protein ligase Mdm2/Histone deacetylase 3 (Homo sapiens) (O15379 whole entry, looked up): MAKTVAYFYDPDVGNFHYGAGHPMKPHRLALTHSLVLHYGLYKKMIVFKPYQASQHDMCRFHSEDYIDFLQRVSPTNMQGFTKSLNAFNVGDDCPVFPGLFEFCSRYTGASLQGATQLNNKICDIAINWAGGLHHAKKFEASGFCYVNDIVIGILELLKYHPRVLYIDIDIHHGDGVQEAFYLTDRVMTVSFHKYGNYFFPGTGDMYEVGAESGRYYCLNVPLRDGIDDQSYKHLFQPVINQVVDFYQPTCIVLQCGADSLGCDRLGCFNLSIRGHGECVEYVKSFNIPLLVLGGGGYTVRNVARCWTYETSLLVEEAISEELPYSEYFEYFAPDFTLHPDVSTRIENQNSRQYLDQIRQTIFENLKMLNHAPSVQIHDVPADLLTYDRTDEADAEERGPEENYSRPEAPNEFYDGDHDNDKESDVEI
Chain of E3 ubiquitin-protein ligase Mdm2/Histone deacetylase 3 (Homo sapiens) (Q00987 whole entry, looked up): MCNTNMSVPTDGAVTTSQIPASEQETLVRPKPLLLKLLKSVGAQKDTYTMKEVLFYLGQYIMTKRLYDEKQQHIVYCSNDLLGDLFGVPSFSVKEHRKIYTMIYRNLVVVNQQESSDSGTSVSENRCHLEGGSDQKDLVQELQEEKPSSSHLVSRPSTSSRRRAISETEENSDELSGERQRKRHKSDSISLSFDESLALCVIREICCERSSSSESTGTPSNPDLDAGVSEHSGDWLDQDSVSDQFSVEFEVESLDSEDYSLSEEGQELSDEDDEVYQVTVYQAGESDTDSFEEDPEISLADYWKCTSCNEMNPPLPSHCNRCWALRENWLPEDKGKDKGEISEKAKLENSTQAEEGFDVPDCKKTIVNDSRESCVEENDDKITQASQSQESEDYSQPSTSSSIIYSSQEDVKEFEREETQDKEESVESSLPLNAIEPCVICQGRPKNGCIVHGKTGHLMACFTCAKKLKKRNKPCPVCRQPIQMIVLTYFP
Summary of the method: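 HCT116 cells in DMEM with 10% FBS and glutamine/penicillin/streptomycin at 37 °C, 5% CO2. Seeded 4 × 10^5 cells/well, after 24 h treated 24 h with DMSO or compound in fresh medium. Lysed in Tris-HCl/NaCl/NP-40/Triton X-100 buffer with protease inhibitor, Bradford-quantified, 30 μg protein per lane. Quantitative Western blot with specific HDAC1/2/3 antibodies, IRDye secondaries, infrared imaging, versus DMSO. n = 2 replicates.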

[2] = biological target: T1, E3 ubiquitin-protein ligase Mdm2/Histone deacetylase 1 (Homo sapiens) (UniProt Q00987+Q13547); test: PROTAC activity at MDM2/HDAC1 in human HCT-116 cells assessed as induction of HDAC1 degradation by Western blot analysis; type: cell-based; settings: dose 0.01-10 µM
T1 sequence (Q00987 whole entry, looked up): as above
T1 sequence (Q13547 whole entry, looked up): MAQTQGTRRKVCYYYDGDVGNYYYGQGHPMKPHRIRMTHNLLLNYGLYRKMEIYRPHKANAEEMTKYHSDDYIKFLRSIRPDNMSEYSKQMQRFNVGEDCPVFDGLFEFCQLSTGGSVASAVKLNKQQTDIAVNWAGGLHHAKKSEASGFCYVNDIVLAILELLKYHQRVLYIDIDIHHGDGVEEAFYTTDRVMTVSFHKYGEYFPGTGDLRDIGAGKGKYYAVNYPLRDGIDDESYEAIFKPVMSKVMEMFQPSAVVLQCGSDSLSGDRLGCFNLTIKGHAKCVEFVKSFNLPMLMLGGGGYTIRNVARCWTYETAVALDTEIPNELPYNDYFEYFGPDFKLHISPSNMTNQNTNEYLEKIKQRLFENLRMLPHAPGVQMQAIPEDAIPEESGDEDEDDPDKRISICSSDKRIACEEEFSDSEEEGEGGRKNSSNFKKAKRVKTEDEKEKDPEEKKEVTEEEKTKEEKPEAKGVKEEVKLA

[3] = biological target: T2, E3 ubiquitin-protein ligase Mdm2/Histone deacetylase 2 (Homo sapiens) (UniProt Q00987+Q92769); test: PROTAC activity at MDM2/HDAC2 in human HCT-116 cells assessed as induction of HDAC2 degradation by Western blot analysis; type: cell-based; settings: dose 0.01-10 µM
T2 sequence (Q00987 whole entry, looked up): as the sequence (Q00987 whole entry, looked up) above
T2 sequence (Q92769 whole entry, looked up): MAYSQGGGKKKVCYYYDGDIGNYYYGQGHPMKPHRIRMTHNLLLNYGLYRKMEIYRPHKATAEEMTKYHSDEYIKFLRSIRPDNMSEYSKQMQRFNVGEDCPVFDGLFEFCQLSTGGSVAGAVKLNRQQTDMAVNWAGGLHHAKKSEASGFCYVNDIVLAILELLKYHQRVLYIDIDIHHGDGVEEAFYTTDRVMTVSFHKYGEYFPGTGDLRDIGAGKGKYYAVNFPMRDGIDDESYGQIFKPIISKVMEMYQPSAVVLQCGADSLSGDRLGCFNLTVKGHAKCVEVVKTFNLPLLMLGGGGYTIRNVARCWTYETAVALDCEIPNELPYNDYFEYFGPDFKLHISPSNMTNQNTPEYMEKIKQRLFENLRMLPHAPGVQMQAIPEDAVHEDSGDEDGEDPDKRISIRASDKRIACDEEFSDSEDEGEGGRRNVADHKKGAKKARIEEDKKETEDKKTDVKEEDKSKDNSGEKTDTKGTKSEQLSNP

[4] = biological target: T1, E3 ubiquitin-protein ligase Mdm2/Histone deacetylase 1 (Homo sapiens); test: PROTAC activity at MDM2/HDAC1 in human HCT-116 cells assessed as decrease in HDAC1 abundance by measuring remaining activity at 0.25 uM measured after 24 hrs by Western blot analysis (reference value: 100%); type: cell-based
Summary of the method: (§1)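 HCT116 cells seeded in six-well plates for 24 h, then exposed 24 h to compound (0.01–10 μM) or DMSO in fresh medium. Lysis in Tris-HCl/NaCl/NP-40/Triton X-100 with protease inhibitor. Bradford-normalised 30 μg protein per lane. Quantitative Western blot used specific HDAC1, HDAC2, HDAC3, LSD1 or Sin3a antibodies with IRDye secondaries. Abundance compared with DMSO, n = 2 replicates.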

[5] = biological target: T2, E3 ubiquitin-protein ligase Mdm2/Histone deacetylase 2 (Homo sapiens); test: PROTAC activity at MDM2/HDAC2 in human HCT-116 cells assessed as decrease in HDAC2 abundance by measuring remaining activity at 0.01 uM measured after 24 hrs by Western blot analysis (reference value: 100%); type: cell-based; summary of the method: as §1
[6] = biological target: T2, E3 ubiquitin-protein ligase Mdm2/Histone deacetylase 2 (Homo sapiens); test: PROTAC activity at MDM2/HDAC2 in human HCT-116 cells assessed as decrease in HDAC2 abundance by measuring remaining activity at 0.25 uM measured after 24 hrs by Western blot analysis (reference value: 100%); type: cell-based; summary of the method: as §1
[7] = biological target: T2, E3 ubiquitin-protein ligase Mdm2/Histone deacetylase 2 (Homo sapiens); test: PROTAC activity at MDM2/HDAC2 in human HCT-116 cells assessed as decrease in HDAC2 abundance by measuring remaining activity at 2.5 uM measured after 24 hrs by Western blot analysis (reference value: 100%); type: cell-based; summary of the method: as §1
[8] = biological target: T2, E3 ubiquitin-protein ligase Mdm2/Histone deacetylase 2 (Homo sapiens); test: PROTAC activity at MDM2/HDAC2 in human HCT-116 cells assessed as decrease in HDAC2 abundance by measuring remaining activity at 5 uM measured after 24 hrs by Western blot analysis (reference value: 100%); type: cell-based; summary of the method: as §1
[9] = biological target: Lysine-specific histone demethylase 1A (Homo sapiens) (UniProt O60341); test: Induction of LSD1 degradation in human HCT-116 cells assessed as reduction in LSD1 abundance by measuring remaining activity at 0.25 uM measured after 24 hrs by Western blot analysis (reference value: 100%); type: cell-based; summary of the method: as §1
[10] = biological target: Lysine-specific histone demethylase 1A (Homo sapiens) (UniProt O60341); test: Induction of LSD1 degradation in human HCT-116 cells assessed as reduction in LSD1 abundance by measuring remaining activity at 1 uM measured after 24 hrs by Western blot analysis (reference value: 100%); type: cell-based; summary of the method: as §1
[11] = biological target: Lysine-specific histone demethylase 1A (Homo sapiens) (UniProt O60341); test: Induction of LSD1 degradation in human HCT-116 cells assessed as reduction in LSD1 abundance by measuring remaining activity at 2.5 uM measured after 24 hrs by Western blot analysis (reference value: 100%); type: cell-based; summary of the method: as §1

Structure (SMILES): COc1cc(C(=O)NCCOCCOCCOCCOCCC(=O)Nc2ccc(C(=O)Nc3ccccc3N)cc2)ccc1NC(=O)[C@@H]1N[C@@H](CC(C)(C)C)[C@](C#N)(c2ccc(Cl)cc2F)[C@H]1c1cccc(Cl)c1F
- Activity (HCT-116): inactive
- Activity [1]: 104%
- Activity [2]: Dose-Dependent Effect
- Activity [3]: Dose-Dependent Effect
- Activity [4]: 70%
- Activity [5]: 97%
- Activity [6]: 90%
- Activity [7]: 72%
- Activity [8]: 69%
- Activity [9]: 95%
- Activity [10]: 81%
- Activity [11]: 73%
